The text below walks through data of ChEMBL document CHEMBL1134546, “Structure-based design, synthesis, and biological evaluation of conformationally restricted novel 2-alkylthio-6-[1-(2,6-difluorophenyl)alkyl]-3,4-dihydro-5-alkylpyrimidin-4(3H)-ones as non-nucleoside inhibitors of HIV-1 reverse transcriptase” (J Med Chem, 2001).

Experiment [1] concerns Human immunodeficiency virus 1. As to the kind of experiment: Effective concentration against HIV-1 induced cytopathogenicity in MT-4 cells. Type of experiment: functional, organism-based, MT4. In a few lines: (§1)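 MT-4 cells (1 × 10⁴/well) incubated with serial compound dilutions (200 mM DMSO stock diluted in medium), with or without HIV-1 IIIB (100 CCID₅₀/well), 4 days at 37 °C in RPMI 1640 with 10% FCS. Viable cells counted by MTT. CC₅₀ from mock-infected cells and EC₅₀ as 50% protection from virus-induced cytopathicity, run in parallel. Mean of at least two experiments.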

Experiment [2] relates to MT4. In words: Cytotoxicity against MT-4 cells. Type of experiment: functional, Homo sapiens. The settings on record: Homo sapiens, MT4. In a few lines: as §1
Experiment [3] has as its system MT4. As to the kind of experiment: CC50/EC50 ratio of the compound. Type of experiment: functional. In a few lines: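 Selectivity index, calculated as CC₅₀/EC₅₀. Both values come from the parallel MTT readout in mock-infected and HIV-1 IIIB-infected MT-4 cells (4-day incubation at 37 °C).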
Experiment [4] deals with MT4. As to the kind of experiment: Anti-HIV-1 activity against WTIIIB HIV-1 strain in MT-4 cells. Type of experiment: functional, cell-based. As to conditions: Homo sapiens.
Experiment [5] relates to MT4. As to the kind of experiment: Anti-HIV-1 activity against Y181C HIV-1 strain in MT-4 cells. Type of experiment: functional, cell-based. The settings on record: Homo sapiens.
Experiment [6] has as its system Human immunodeficiency virus 1. In words: Anti-HIV-1 activity determined as dose required to reduce p24 antigen levels. Type of experiment: functional.
Experiment [7] addresses Human immunodeficiency virus type 1 reverse transcriptase (Human immunodeficiency virus 1, UniProt Q72547). In words: Inhibitory activity against HIV-1 recombinant reverse transcriptase.
The mark [8] stands for this setting: Human immunodeficiency virus 1, MT4.

For the compound `CCC(c1cc(O)nc(SC2CCCC2)n1)c1c(Cl)cccc1Cl` (stereo not drawn), the 50% effective concentration (EC50) in experiment [1] (setting [8]) was 1 µM. This compound also returned a CC50 with MT4 [2] of 23.4 µM. Besides, the Selectivity index with MT4 [3] came out at 23.4.
For `Cc1ccnc2c1NC(=O)c1cccnc1N2C1CC1` [NEVIRAPINE], the EC50 in the experiment on MT4 [4] was 0.37 µM; in the experiment with MT4 [5], more than 30 µM.
Regarding `CCC(c1cc(O)nc(SC2CCCC2)n1)c1c(F)cccc1F` (stereo not drawn), in experiment [6], the 90% effect concentration (EC90) was found to be 0.08 µM, the EC99 came to 0.15 µM and the EC99.9 is 0.3 µM. For the same compound, the EC50 in experiment [1] (setting [8]) worked out at 0.15 µM. The CC50 in the experiment with MT4 [2] is more than 200 µM. Further, the Selectivity index with MT4 [3] is recorded as 1333.
Consider `CC(c1cc(O)nc(SC2CCCC2)n1)c1c(Cl)cccc1Cl` (stereo not drawn), for which, in experiment [1] (setting [8]), the EC50 stood at 1 µM. Further, the 50% cytotoxic concentration (CC50) in the experiment on MT4 [2] stood at 78.3 µM. For the same compound, in the experiment with MT4 [3], the Selectivity index turned out to be 78.3.
Consider `CCC(C)Sc1nc(O)cc(C(C)c2ccccc2)n1` (stereo not drawn), for which, in experiment [1] (setting [8]), a half-maximal response (EC50) required 0.23 µM. In the experiment with MT4 [2], this compound returned a CC50 of 200 µM. Further, in the experiment on MT4 [3], the Selectivity index is recorded as 870.
In experiment [1] (setting [8]), `CCCCSc1nc(O)cc(C(C)c2c(F)cccc2F)n1` (stereo not drawn) came in with an EC50 of 0.07 µM. In addition, the CC50 in the experiment with MT4 [2] is more than 200 µM. Also, the Selectivity index with MT4 [3] was found to be 2857.
For `Cc1c(O)nc(SCC(C)C)nc1C(C)c1c(F)cccc1F` (stereo not drawn) the same measures were 0.01 µM, more than 200 µM and more than 20000.
In turn, `CC(C)Sc1nc(O)cc(C(C)c2ccccc2)n1` (stereo not drawn) registered an EC50 in experiment [1] (setting [8]) of 0.9 µM. The same compound had a CC50 with MT4 [2] of more than 200 µM. Further, the IC50 in experiment [7] is 2.3 µM. Also, the Selectivity index with MT4 [3] is reported as more than 222.
`CCC(c1cc(O)nc(SC(C)C)n1)c1c(Cl)cccc1Cl` (stereo not drawn): the response in experiment [1] (setting [8]) was half-maximal at 0.4 µM (EC50). In the experiment with MT4 [2], this compound came in with a CC50 of more than 200 µM. In addition, the Selectivity index in the experiment with MT4 [3] is more than 500.
In experiment [1] (setting [8]), `CCC(c1cc(O)nc(SC(C)C)n1)c1cccc2ccccc12` (stereo not drawn) yielded an EC50 of 1.5 µM. Besides, in the experiment with MT4 [2], the CC50 amounted to 50 µM. Also, the IC50 in experiment [7] was 0.8 µM. In addition, in the experiment with MT4 [3], the Selectivity index came to 33.3.
In experiment [1] (setting [8]), `CCC(c1cc(O)nc(SC2CCCCC2)n1)c1c(F)cccc1F` (stereo not drawn) showed an EC50 of 0.05 µM. Further, the half-maximal cytotoxic concentration (CC50) with MT4 [2] is more than 200 µM. Also, in the experiment on MT4 [3], the Selectivity index is 2600.
On to `Cc1c(C(C)c2c(F)cccc2F)nc(SC2CCCC2)[nH]c1=O` (stereo in doubt; [+]3w), for which the EC50 in experiment [1] (mt4) was determined as 0.002 µM. The CC50 in the experiment with MT4 [2] is more than 200 µM. Further, the IC50 in experiment [7] amounted to 0.008 µM. Also, in the experiment with MT4 [3], the Selectivity index was more than 100000.
Compound `CCC(c1cc(O)nc(SC2CCCCC2)n1)c1c(Cl)cccc1Cl` (stereo not drawn) displayed an EC50 in experiment [1] (setting [8]) of 3.6 µM. The compound also showed a CC50 with MT4 [2] of more than 200 µM. Also, in the experiment on MT4 [3], the Selectivity index is listed as more than 55.5.
As to `CC(C)Sc1nc(O)cc(C(C)c2c(F)cccc2F)n1` (stereo not drawn), in experiment [6], the 90% effect level (EC90) was put at 0.042 µM, the 99% effect level (EC99) was put at 0.083 µM and the EC99.9 stood at 0.19 µM. Besides, in experiment [1] (setting [8]), the response was half-maximal at 0.05 µM (EC50). In the experiment with MT4 [2], this compound displayed a CC50 of 167 µM. The Selectivity index in the experiment on MT4 [3] was determined as 3340.
In experiment [6], `O=c1cc(Cc2c(F)cccc2F)nc(SC2CCCC2)[nH]1` showed an EC90 of 0.08 µM, an EC99 of 0.15 µM and an EC99.9 of 0.3 µM. Besides, in experiment [1] (setting [8]), the EC50 worked out at 0.08 µM. Also, the Selectivity index in the experiment on MT4 [3] is more than 2500.
Compound `CCCCSc1nc(O)c(C)c(C(C)c2c(F)cccc2F)n1` (stereo not drawn) returned an EC50 in experiment [1] (setting [8]) of 0.008 µM. In addition, half-maximal cytotoxicity in the experiment with MT4 [2] (CC50) was put at 112 µM. In addition, the Selectivity index in the experiment with MT4 [3] stood at 14000.
The matching figures for `CCC(C)Sc1nc(O)cc(C(CC)c2ccccc2)n1` (stereo not drawn): 0.4 µM, more than 200 µM and more than 500.
As to `CC(C)Sc1nc(O)cc(C(C)c2c(Cl)cccc2Cl)n1` (stereo not drawn), in experiment [1] (setting [8]), the response was half-maximal at 1.2 µM (EC50). Besides, the CC50 in the experiment with MT4 [2] stood at 117 µM. Also, the Selectivity index in the experiment with MT4 [3] stood at 97.5.
On to `CCC(C)Sc1nc(O)cc(C(C)c2c(F)cccc2F)n1` (stereo not drawn), for which the EC50 in experiment [1] (setting [8]) worked out at 0.03 µM. The 50% cytotoxic concentration (CC50) in the experiment with MT4 [2] is more than 200 µM. For the same compound, the Selectivity index in the experiment on MT4 [3] is more than 6666.
The matching figures for `CCC(c1cc(O)nc(SC2CCCC2)n1)c1cccc2ccccc12` (stereo not drawn): 3 µM, 51 µM and 17.
In turn, `CCC(c1cc(O)nc(SC2CCCCC2)n1)c1cccc2ccccc12` (stereo not drawn) returned an EC50 in experiment [1] (setting [8]) of 0.18 µM. In the experiment on MT4 [2], this compound displayed a CC50 of 16.9 µM. Also, the IC50 in experiment [7] was found to be 1.4 µM. For the same compound, the Selectivity index in the experiment with MT4 [3] is given as 94.
The compound `CC(C)Sc1nc(O)cc(C(C)c2cccc3ccccc23)n1` (stereo not drawn) registered an EC50 in experiment [1] (setting [8]) of 1.1 µM. Further, in the experiment on MT4 [2], it took 119 µM to reach half-maximal cytotoxicity (CC50). Further, in experiment [7], the IC50 stood at 5.8 µM. Further, the Selectivity index with MT4 [3] is 108.

A word on the EC50: it is the midpoint of the concentration-response curve. Low readings indicate a more potent agent, high ones a less potent agent. What is called CC50 is the concentration giving 50% cytotoxicity. Broadly, the EC90 is the point of the concentration-response curve where the effect stands at 90%. Low readings indicate greater potency, high ones weaker potency. One may read the EC99 as the point of the concentration-response curve where the effect stands at 99%. The IC50 is the concentration that gives 50% inhibition.
